The source of these data is ChEMBL document CHEMBL1146547, “Bulbinelonesides A-E, phenylanthraquinone glycosides from the roots of Bulbinella floribunda” (J Nat Prod, 2003).

Molecules are shown by their SMILES. In brackets after ≈: the same amount, converted by molar mass. Bounds are passed on as bounds.

For one assay, the system named is HSC-2. The experiment in a line: Cytotoxicity against human HSC2 cells by MTT assay. Format: functional, cell-based. An outline of the steps:
(§1)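 Cells were grown in DMEM with 10% heat-inactivated FBS and penicillin/streptomycin under humidified 5% CO2. HPC came from premolar pulp explants and were used at passages 5–10. Cells were trypsinized, seeded at 6 × 10^3 to 1.2 × 10^4, incubated 24 h, washed with PBS, then exposed to compound for 24 h. MTT (0.2 mg/mL, 4 h) was added, cells were lysed in DMSO, and A540 was read. LD50 was taken from the dose-response curve.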

Assay [1] is described as follows: Cytotoxicity against human HPC by MTT assay. An outline of the steps:
as §1

Regarding `COc1cc(O)c(C(C)=O)c(O)c1-c1c(C)cc(O)c2c1C(=O)c1cccc(O)c1C2=O`, the IC50 (in general, the point on the concentration scale where inhibition reaches its midpoint) with HSC-2 stood at 25 µg/mL (≈ 57.6 µM); in assay [1], 57 µg/mL (≈ 131 µM).

Turning to `COc1cc(O[C@@H]2O[C@H](CO)[C@@H](O)[C@H](O)[C@H]2O)c(-c2c(C)cc(O)c3c2C(=O)c2cccc(O)c2C3=O)c(O)c1C(C)=O` [BULBINELONESIDE A], the IC50 is 36 µg/mL (≈ 60.3 µM) in the assay on HSC-2 and over 120 µg/mL in assay [1].

Consider `CC(=O)c1c(O)cc(O[C@@H]2OC[C@@H](O)[C@H](O)[C@H]2O)c(-c2c(C)cc(O)c3c2C(=O)c2cccc(O)c2C3=O)c1O` [BULBINELONESIDE B], for which the IC50 is 56 µg/mL (≈ 101 µM) in the assay with HSC-2 and over 120 µg/mL in assay [1].

Regarding `CC(=O)c1c(O[C@@H]2OC[C@@H](O)[C@H](O)[C@H]2O)cc(O)c(-c2c(C)cc(O)c3c2C(=O)c2cccc(O)c2C3=O)c1O` [BULBINELONESIDE C], the IC50 (in the assay with HSC-2; in assay [1]) was over 120 µg/mL each time.

As to `CC(=O)c1c(O[C@@H]2O[C@H](CO)[C@@H](O)[C@H](O)[C@H]2O)cc(O)c(-c2c(C)cc(O)c3c2C(=O)c2cccc(O)c2C3=O)c1O` [BULBINELONESIDE D], the IC50 (in the assay on HSC-2; in assay [1]) was over 120 µg/mL each time.

As to `CC(=O)c1c(O[C@@H]2OC[C@@H](O)[C@H](O[C@@H]3O[C@H](CO)[C@@H](O)[C@H](O)[C@H]3O)[C@H]2O)cc(O)c(-c2c(C)cc(O)c3c2C(=O)c2cccc(O)c2C3=O)c1O` [BULBINELONESIDE E], the half-inhibitory concentration (IC50) (with HSC-2; in assay [1]) was over 120 µg/mL throughout.

Take `COc1cc([C@@H]2c3cc4c(cc3[C@@H](O[C@@H]3O[C@@H]5CO[C@@H](C)O[C@H]5[C@H](O)[C@H]3O)[C@H]3COC(=O)[C@H]23)OCO4)cc(OC)c1O` [ETOPOSIDE]: the half-maximal inhibitory concentration (IC50) with HSC-2 was 24 µg/mL (≈ 40.8 µM); in assay [1] it was over 120 µg/mL.

Consider `COc1cc(O)c(-c2c(C)cc(O)c3c2C(=O)c2cccc(O)c2C3=O)c(O)c1C(C)=O` [KNIPHOLONE], for which the results for the IC50 (in the assay with HSC-2; in assay [1]) were 33 µg/mL (≈ 76 µM) and over 120 µg/mL, respectively.
